Publication PMC5532717 (ACS Central Science, 2017)

Key:
[1] = molecular target: T1, lactase-phlorizin hydrolase (LPH) (Mus musculus, UniProt F8VPT3); assay: Competitive ABPP against probe 13 in mouse gastrointestinal lysate; assay type: biochemical; settings: mouse intestine lysate, 1 h at 37 °C
T1 sequence (F8VPT3 869-1931 limits assumed): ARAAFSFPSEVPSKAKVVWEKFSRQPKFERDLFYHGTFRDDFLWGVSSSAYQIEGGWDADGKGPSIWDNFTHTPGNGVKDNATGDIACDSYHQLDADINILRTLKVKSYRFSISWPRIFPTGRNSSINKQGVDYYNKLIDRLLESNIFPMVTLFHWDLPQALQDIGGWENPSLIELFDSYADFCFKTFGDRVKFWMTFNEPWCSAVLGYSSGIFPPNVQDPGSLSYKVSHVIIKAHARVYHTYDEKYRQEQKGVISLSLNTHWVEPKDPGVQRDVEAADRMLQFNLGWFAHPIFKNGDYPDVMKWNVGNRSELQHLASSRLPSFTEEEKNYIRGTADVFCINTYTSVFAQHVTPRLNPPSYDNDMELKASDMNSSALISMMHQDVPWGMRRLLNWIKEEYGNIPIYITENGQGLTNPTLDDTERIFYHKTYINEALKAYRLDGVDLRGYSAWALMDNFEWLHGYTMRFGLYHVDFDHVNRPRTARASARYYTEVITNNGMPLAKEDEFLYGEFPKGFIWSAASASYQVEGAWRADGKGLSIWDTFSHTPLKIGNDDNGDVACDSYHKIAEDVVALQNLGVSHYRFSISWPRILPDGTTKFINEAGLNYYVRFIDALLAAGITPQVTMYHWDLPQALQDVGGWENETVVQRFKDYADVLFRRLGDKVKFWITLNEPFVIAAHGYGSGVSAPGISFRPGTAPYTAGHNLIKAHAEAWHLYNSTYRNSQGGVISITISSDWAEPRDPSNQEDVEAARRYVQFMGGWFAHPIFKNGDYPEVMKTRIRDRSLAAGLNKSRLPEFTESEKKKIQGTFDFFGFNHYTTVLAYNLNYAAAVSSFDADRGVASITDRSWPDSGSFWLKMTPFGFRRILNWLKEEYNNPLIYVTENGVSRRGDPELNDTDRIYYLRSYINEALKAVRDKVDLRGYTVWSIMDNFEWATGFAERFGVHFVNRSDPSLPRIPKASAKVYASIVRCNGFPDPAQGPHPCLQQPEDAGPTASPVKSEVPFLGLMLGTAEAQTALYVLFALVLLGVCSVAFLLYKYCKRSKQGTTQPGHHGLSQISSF
Method in brief: (§1)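 Mixed mouse duodenum, jejunum and ileum homogenates were made in 25 mM potassium phosphate pH 6.5 with protease inhibitors (40 μg protein). Held 5 min on ice in McIlvaine buffer pH 4 or 7. Incubated 1 h at 37 °C with test compound (final 150 to 0.005 μM, plus 0), then probe 13 for 30 min at 37 °C. Boiled in Laemmli buffer, 10% SDS–PAGE, Cy5 fluorescence scan.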

GBA2 = molecular target: T2, GBA2 (Homo sapiens, UniProt Q9HCG7); assay: In vitro apparent IC50, GBA2 overexpressing HEK293T lysate, 4-MU-β-Glc; assay type: biochemical
T2 sequence (Q9HCG7 1-927): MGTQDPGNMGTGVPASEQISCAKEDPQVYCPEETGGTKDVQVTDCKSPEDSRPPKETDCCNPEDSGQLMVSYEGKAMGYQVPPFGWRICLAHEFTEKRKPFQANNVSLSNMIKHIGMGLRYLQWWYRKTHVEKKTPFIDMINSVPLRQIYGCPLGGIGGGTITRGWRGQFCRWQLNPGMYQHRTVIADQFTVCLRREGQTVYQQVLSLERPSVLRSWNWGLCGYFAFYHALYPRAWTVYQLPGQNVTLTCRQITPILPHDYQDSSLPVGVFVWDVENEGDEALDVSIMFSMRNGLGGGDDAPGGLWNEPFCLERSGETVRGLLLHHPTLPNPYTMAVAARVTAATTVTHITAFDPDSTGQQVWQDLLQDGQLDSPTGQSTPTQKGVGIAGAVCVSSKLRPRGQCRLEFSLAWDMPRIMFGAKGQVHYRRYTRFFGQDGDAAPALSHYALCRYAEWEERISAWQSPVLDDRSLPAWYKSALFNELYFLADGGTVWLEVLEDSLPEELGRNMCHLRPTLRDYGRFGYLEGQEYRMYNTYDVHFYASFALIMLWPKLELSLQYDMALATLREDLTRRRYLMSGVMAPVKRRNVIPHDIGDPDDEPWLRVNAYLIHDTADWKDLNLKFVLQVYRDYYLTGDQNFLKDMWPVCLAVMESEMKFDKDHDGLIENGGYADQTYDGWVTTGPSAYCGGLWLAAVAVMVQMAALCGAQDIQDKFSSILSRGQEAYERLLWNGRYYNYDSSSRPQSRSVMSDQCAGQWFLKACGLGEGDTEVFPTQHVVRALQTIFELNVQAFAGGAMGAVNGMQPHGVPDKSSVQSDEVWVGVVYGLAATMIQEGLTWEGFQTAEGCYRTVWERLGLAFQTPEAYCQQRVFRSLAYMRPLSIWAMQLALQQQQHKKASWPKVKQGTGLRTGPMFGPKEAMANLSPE
Method in brief: (§2)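 The enzyme source was GBA2-overexpressing HEK293T lysate or recombinant human GAA. It was preincubated 30 min at 37 °C with a range of test compound concentrations, then transferred into 4-MU glucoside substrate mixture to measure residual activity. Quenched with 1 M NaOH–glycine pH 10.3; 4-MU fluorescence at λex 366/λem 445 nm. Apparent IC50 is the mean of three technical replicates.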

[2] = Solvolytic stability in McIlvaine buffer pH 4.0 by NMR; assay type: physicochemical; settings: McIlvaine buffer pH 4.0, room temperature, 24 h, 1H NMR
GBA3 = molecular target: T3, GBA3 (Homo sapiens, UniProt Q9H227); assay: Competitive ABPP against β-glucosidase probe 14, GBA3+ HEK293T lysate; assay type: biochemical; settings: 5 from 30 to 0 μM, 1 h at 37 °C, pH 6.0
T3 sequence (Q9H227 1-469): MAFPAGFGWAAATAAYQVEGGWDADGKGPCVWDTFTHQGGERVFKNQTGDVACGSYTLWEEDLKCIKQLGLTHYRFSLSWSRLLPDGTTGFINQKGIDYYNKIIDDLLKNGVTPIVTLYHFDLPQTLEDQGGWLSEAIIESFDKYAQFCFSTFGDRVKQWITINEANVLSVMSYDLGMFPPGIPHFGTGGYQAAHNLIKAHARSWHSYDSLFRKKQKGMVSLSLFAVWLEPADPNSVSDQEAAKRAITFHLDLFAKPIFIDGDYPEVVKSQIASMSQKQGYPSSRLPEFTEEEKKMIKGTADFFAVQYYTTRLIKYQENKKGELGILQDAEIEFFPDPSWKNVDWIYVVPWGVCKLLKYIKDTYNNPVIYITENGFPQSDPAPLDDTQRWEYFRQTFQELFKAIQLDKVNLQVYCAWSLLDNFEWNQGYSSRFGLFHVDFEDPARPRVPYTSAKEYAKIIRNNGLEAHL

human α-glucosidase GAA = human α-glucosidase GAA (Homo sapiens, UniProt P10253); assay: In vitro apparent IC50, recombinant GAA; assay type: biochemical
Method in brief: as §2

[3] = test system: maltase-glycoamylase (MGAM); assay: Competitive ABPP against probe 13 in mouse gastrointestinal lysate; assay type: biochemical; settings: mouse intestine lysate, 1 h at 37 °C
Method in brief: as §1

O=S1(=O)O[C@@H]2[C@H](O)[C@@H](O)[C@H](O)[C@@H](CO)[C@@H]2O1 [Compound 5, 1,6-epi-cyclophellitol cyclosulfate]
competition of off-target probe 13 labeling of LPH [1]: not outcompeted
IC50 (GBA2): > 100 µM
solvolytic stability (spontaneous hydrolysis) [2]: no spontaneous hydrolysis
inhibition of probe 14 labeling of GBA3 (GBA3): no inhibition
IC50 (human α-glucosidase GAA): 0.082 ± 0.001 µM
inhibition of probe 13 labeling of MGAM [3]: inhibited
